Assay results: ChEMBL document CHEMBL1126136, “Stereoselective LSD-like activity in d-lysergic acid amides of (R)- and (S)-2-aminobutane” (J Med Chem, 1992)

Legend:
[1] = system: Rattus norvegicus; assay: Percentage of animals selecting drug lever at a dose 163 nmol/kg; assay type: functional
Method in brief: (§1)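 Two-lever drug discrimination in rats trained to tell ip LSD tartrate (0.08 mg/kg, 186 nmol/kg, 30 min pretreatment) from saline, FR50 food schedule. Test drugs were given ip in saline. Test sessions ran under extinction and ended at 50 presses on one lever. Read-out was the percentage of rats selecting the drug lever at each dose; an 85% accuracy criterion applied.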

[2] = system: Rattus norvegicus; assay: Percentage of animals selecting drug lever at a dose 186 nmol/kg; assay type: functional; method in brief: as §1
[3] = system: Rattus norvegicus; assay: Percentage of animals selecting drug lever at a dose 139 nmol/kg; assay type: functional; method in brief: as §1
[4] = species on record: Rattus norvegicus; assay: Potency of compound in 1-trained rats measured as ED50 relative to LSD; assay type: functional
[5] = system: Rattus norvegicus; assay: Percentage of animals selecting drug lever at a dose 47nmol/kg; assay type: functional; method in brief: as §1
[6] = system: Rattus norvegicus; assay: Percentage of animals selecting drug lever at a dose 279 nmol/kg; assay type: functional; method in brief: as §1
[7] = species on record: Rattus norvegicus; assay: Potency of compound in 1-trained rats; assay type: functional
[8] = system: Rattus norvegicus; assay: Percentage of animals selecting drug lever at a dose 93 nmol/kg; assay type: functional; method in brief: as §1
[9] = system: Rattus norvegicus; assay: Percentage of animals selecting drug lever at a dose 301 nmol/kg; assay type: functional; method in brief: as §1
[10] = target: T1, Serotonin receptor 2a and 2b (5HT2A and 5HT2B) (Rattus norvegicus, UniProt P30994+P14842); assay: Affinity in displacing [125I](R)-DOI from rat cortical homogenate 5-hydroxytryptamine 2 receptor.
Method in brief: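 Male Sprague-Dawley rat frontal cortex homogenate (pooled from 10–20 rats, sucrose-washed, preincubated twice at 37 °C). Membranes at 200–400 µg protein in 50 mM Tris HCl pH 7.4 with 0.5 mM EDTA, 0.1% ascorbate, 10 µM pargyline and 10 mM MgCl2. Displacement of 0.25 nM [125I]-(R)-DOI, 15 min at 37 °C, then filtered and gamma-counted. Triplicates; Ki from 3–4 experiments.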

[11] = system: Rattus norvegicus; assay: Percentage of animals selecting drug lever at a dose 290 nmol/kg; assay type: functional; method in brief: as §1
[12] = system: Rattus norvegicus; assay: Percentage of animals selecting drug lever at a dose 372 nmol/kg; assay type: functional; method in brief: as §1
[13] = system: Rattus norvegicus; assay: Percentage of animals selecting drug lever at a dose 465 nmol/kg; assay type: functional; method in brief: as §1
[14] = target: T2, 5-hydroxytryptamine receptor 1A (Rattus norvegicus, UniProt P19327); assay: Affinity in displacing [3H]8-OH-DPAT from rat hippocampal 5-hydroxytryptamine 1A receptor.; assay type: tissue-based, Hippocampus
T2 sequence (P19327 whole entry): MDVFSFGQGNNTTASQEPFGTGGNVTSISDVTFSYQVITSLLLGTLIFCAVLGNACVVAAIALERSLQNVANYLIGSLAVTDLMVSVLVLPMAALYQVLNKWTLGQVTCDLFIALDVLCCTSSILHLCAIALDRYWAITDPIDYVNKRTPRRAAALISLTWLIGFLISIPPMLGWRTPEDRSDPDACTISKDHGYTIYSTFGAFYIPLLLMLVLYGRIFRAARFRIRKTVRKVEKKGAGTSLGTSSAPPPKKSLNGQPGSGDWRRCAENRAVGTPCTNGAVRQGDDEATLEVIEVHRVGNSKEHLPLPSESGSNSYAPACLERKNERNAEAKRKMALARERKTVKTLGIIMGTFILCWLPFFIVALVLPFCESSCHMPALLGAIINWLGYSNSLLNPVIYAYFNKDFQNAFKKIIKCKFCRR
Method in brief: (§2)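 Male Sprague-Dawley rat hippocampal homogenate (pooled from 10–20 rats, sucrose-washed, preincubated twice at 37 °C). Membranes at 200–400 µg protein in 50 mM Tris HCl pH 7.4 with 0.5 mM EDTA, 0.1% ascorbate and 10 µM pargyline. Displacement of 1.0 nM [3H]-8-OH-DPAT, 10 min at 37 °C, then filtered. Nonspecific binding defined with 10 µM serotonin. Triplicates; 3–4 experiments.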

[15] = target: T1, Serotonin receptor 2a and 2b (5HT2A and 5HT2B); assay: Affinity in displacing [125I](R)-DOI from rat cortical homogenate 5-HT2 receptor.
Method in brief: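 Male Sprague-Dawley rat frontal cortex homogenate (pooled from 10–20 rats, sucrose-washed, preincubated twice at 37 °C). Membranes at 200–400 µg protein in 50 mM Tris HCl pH 7.4 with 0.5 mM EDTA, 0.1% ascorbate, 10 µM pargyline and 10 mM MgCl2. Triplicates; Ki from 3–4 experiments.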

[16] = system: Rattus norvegicus; assay: Percentage of animals selecting drug lever at a dose 23 nmol/kg; assay type: functional; method in brief: as §1
[17] = system: Rattus norvegicus; assay: Percentage of animals selecting drug lever at a dose 12 nmol/kg; assay type: functional; method in brief: as §1
[18] = target: T2, 5-hydroxytryptamine receptor 1A; assay: Affinity in displacing [3H]8-OH-DPAT from rat hippocampal 5-HT1A receptor.; assay type: tissue-based, Hippocampus; method in brief: as §2
[19] = system: Rattus norvegicus; assay: Percentage of animals selecting drug lever at a dose 6 nmol/kg; assay type: functional; method in brief: as §1

Q: What does the source list for CN1C[C@H](C(=O)N2CCCC2)C=C2c3cccc4[nH]cc(c34)C[C@H]21?
A: SDL [1]: 40%; SDL [2]: 60%; SDL [3]: 27%; Relative potency [4]: 0.16; SDL [5]: 22%; SDL [6]: 67%; ED50 [7]: 0.168 µmol/kg; SDL [8]: 22%; SDL [9]: 82%

Q: Which results are given for CC[C@H](C)NC(=O)[C@@H]1C=C2c3cccc4[nH]cc(c34)C[C@H]2N(C)C1?
A: SDL [2]: 75%; Relative potency [4]: 0.22; Ki [10]: 7.76 nM; SDL [11]: 67%; SDL [5]: 13%; SDL [12]: 75%; ED50 [7]: 0.124 µmol/kg; SDL [13]: 100%; SDL [8]: 50%; Ki [14]: 4.61 nM

Q: CC[C@@H](C)NC(=O)[C@@H]1C=C2c3cccc4[nH]cc(c34)C[C@H]2N(C)C1 was tested. Which Ki [15] did it give?
A: Its Ki is 2.63 nM.

Q: And the SDL [2]?
A: The SDL was 88%.

Q: What about the Relative potency [4] of the same compound?
A: The Relative potency was 0.82.

Q: What about the SDL [16] of the same compound?
A: Its SDL is 50%.

Q: And the SDL [5]?
A: Its SDL is 75%.

Q: What about the SDL [17] of the same compound?
A: The SDL was 13%.

Q: What about the ED50 [7] of the same compound?
A: Its ED50 is 0.033 µmol/kg.

Q: And the SDL [8]?
A: The SDL was 75%.

Q: And the Ki [18]?
A: The Ki was 2.01 nM.

Q: Which results are given for CCN(CC)C(=O)[C@@H]1C=C2c3cccc4[nH]cc(c34)C[C@H]2N(C)C1 [LYSERGIDE]?
A: SDL [16]: 36%; SDL [19]: 0%; SDL [5]: 78%; ED50 [7]: 0.0275 µmol/kg; SDL [8]: 100%; Ki [18]: 5.05 nM
